A selection: hits, their analogues and other compounds. The true share with any hit is near 1.3%.
EphB4 ephrin blk – antagonists of human EphB4-ephrin-B2 interaction; inhibition, % at 7 µM; AID 720; EphB4 LBD / TNYL-RAW-Alexa532 peptide, fluorescence polarization; P54760; hit rate 0.15% among 97,000;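 active = inhibition above the screen-wide mean inhibition plus 3 SD, cut at about 15% in these data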;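 also: 0% = DMSO wells and 100% = excess unlabeled TNYL-RAW peptide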
Target sequence (P54760 whole entry, looked up, the tested form may be a part): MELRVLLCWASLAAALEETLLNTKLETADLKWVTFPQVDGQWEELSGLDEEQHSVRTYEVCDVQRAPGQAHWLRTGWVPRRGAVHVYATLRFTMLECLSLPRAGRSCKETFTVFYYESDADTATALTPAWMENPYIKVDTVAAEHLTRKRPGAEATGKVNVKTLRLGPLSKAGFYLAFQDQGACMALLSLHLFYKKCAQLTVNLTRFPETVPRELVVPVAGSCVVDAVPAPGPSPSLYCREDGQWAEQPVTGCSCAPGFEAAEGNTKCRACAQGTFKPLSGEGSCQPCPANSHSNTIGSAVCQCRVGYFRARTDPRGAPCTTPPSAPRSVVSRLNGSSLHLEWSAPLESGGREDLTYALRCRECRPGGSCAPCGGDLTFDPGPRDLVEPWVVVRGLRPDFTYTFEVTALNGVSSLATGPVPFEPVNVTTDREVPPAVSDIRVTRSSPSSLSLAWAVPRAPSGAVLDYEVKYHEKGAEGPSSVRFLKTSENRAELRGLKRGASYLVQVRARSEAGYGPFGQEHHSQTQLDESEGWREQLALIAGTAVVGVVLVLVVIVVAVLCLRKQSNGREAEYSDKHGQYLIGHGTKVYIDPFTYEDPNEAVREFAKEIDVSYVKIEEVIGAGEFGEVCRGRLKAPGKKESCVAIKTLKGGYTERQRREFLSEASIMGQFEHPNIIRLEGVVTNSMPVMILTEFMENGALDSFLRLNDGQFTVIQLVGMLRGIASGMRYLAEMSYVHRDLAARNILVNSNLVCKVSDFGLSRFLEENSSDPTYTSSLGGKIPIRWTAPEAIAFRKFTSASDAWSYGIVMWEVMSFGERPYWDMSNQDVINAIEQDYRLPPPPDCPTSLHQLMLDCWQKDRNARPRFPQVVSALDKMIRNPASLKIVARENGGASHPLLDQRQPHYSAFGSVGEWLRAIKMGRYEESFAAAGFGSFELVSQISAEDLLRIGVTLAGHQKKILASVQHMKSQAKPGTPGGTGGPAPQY
Phagocytosis inh – inhibitors of macrophage phagocytosis; J774A.1 macrophage IgG-bead phagocytosis, imaging; inhibition, % at 5 µM; hit rate 0.07% among 110,000;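 active = inhibition above the mean of the plate negative controls plus 5 SD, cut at about 13% in these data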;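 also: phagocytic index as fraction of beads internalized from green versus red external bead signal; plate controls were DMSO negative control for no effect and cytochalasin-D positive control for full effect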
Mac1 fbg inh – blocks human CD11b/CD18 adhesion to fibrinogen; inhibition, % at 10 µM; hit rate 0.54% among 93,000; K562 CD11b/CD18 adhesion to fibrinogen, ATPlite luminescence; Mn2+ added to activate the integrin; P05107+P11215;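 active = primary inhibition of 50% or more at 10 µM, then 40% or more on retest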
Smad3 inh – blocks human Smad3 binding to FoxH1 peptide; P84022; AID 630; inhibition, % at 25 µM; TR-FRET Smad3/Dy647-FoxH1 peptide binding, europium anti-His; hit rate 0.29% among 88,000;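 active = compounds that reduce the energy-transfer binding signal between the protein and its labelled peptide by more than half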;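 also: 0% = Smad3 plus labelled peptide maximal FRET and 100% = peptide-only background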
HIV Rev-RRE inh – HIV Rev-RRE protein-RNA interaction inhibition; P05866; AID 704; Rev peptide-RRE RNA binding, FRET; hit rate 0.79% among 97,000; inhibition, % at 8 µM;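 active = inhibition above the screen-wide mean plus 3 SD, cut at about 35% in these data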;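 also: 0% = median DMSO wells and 100% = median Neomycin B control wells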
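Assay system: Rev peptide and RRE RNA, both fluorescently labelled; times: 5 min preincubation and 15 min binding, 25 °C; detection: FRET, ex 480 nm, em 540 and 671 nm; read-out basis: % inhibition from 671/540 nm acceptor-to-donor ratio, scaled between controls; benchmarks: DMSO low control, neomycin B high control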
CD11b adhes enh – increases human CD11b/CD18 adhesion to fibrinogen; activation, % at 10 µM; K562 CD11b/CD18 adhesion to fibrinogen, ATPlite luminescence; AID 1499; P05107+P11215; hit rate 0.07% among 93,000;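 active = 10 µM primary screen giving 50% or more activity, confirmed by 40% or more on retest at that dose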
* hit, by the source's call; x = no result shown; + = active, no number; [ ] = another dose, or the depositor's remark.

SMILES	EphB4 ephrin blk	Phagocytosis inh	Mac1 fbg inh	Smad3 inh	HIV Rev-RRE inh	CD11b adhes enh
Cc1ccc(Nc2nnc(SCC(=O)NCCN3C(=O)CSC3=O)s2)cc1	x	-14	-11	x	x	2
Nc1c(S(=O)(=O)O)cc(Nc2cccc(S(N)(=O)=O)c2)c2c1C(=O)c1ccccc1C2=O	x	x	x	29	x	x
Cc1ccc(S(=O)(=O)c2c(C)cc(C)nc2Cl)c(C)c1	-8	0	4	x	0	-3
CCOc1ccccc1/C=C(\C#N)C(N)=O	x	x	x	11	x	x
C=CCNS(=O)(=O)c1ncnc2nc[nH]c12	x	x	x	-8	x	x
N#CC1=C(N)SC(N)=C(C#N)C1c1ccoc1	-1	3	x	12	86*[fluorescence artefact?]	x
COc1cc(/C=C2\C(=O)ON=C2c2ccccc2)cc(OC)c1OC	1	x	x	x	3	x
N[C@@]1(C(=O)O)CCC[C@@H]1C(=O)O	x	x	x	7	x	x
COc1ccc(CC(=O)Nc2ccc3c(c2)CCC3)cc1OC	5	0	65*	x	5	-6
CC(=O)c1c(C)[nH]c(C(=O)OCc2ccccc2)c1C	x	-2	x	x	x	x
CC(C)NC[C@@H](O)c1ccc(O)c2ncccc12	x	x	x	19	x	x
Nc1ccc2c3c(cccc13)CC2	-2	-2	-6	x	47*	-1
CC(C)(N)CO[C@@H]1C[C@@H]2CC[C@@]1(C)C2(C)C	x	x	x	3	x	x
O=S(=O)(Nc1nc2ccccc2s1)c1ccc(Br)s1	4	0	101*	5	5	-12
CC1(C)[C@@H]2CC[C@@]1(CC(=O)O)[C@@H](Cl)C2	x	x	x	-6	x	x
O=C(COC(=O)C(Cc1ccccc1)NC(=O)c1ccco1)NC1CC1 (centres undefined)	17*	-1	4	x	6	-5
CCOc1ccc(-n2nc(C(=O)N3CCOCC3)c3ccccc3c2=O)cc1	x	x	x	-4	x	x
O=C(CSCc1ccccc1)N1CCN(Cc2ccc3c(c2)OCO3)CC1	4	x	x	2	6	x
N#C/C(=C\C1=C(N2CCOCC2)C(=C\c2ccc(Cl)cc2)/CC1)C(=O)Nc1ccccc1F	x	12	x	x	x	x
OCCN1CCN(C(c2cccs2)c2ccc3cccnc3c2O)CC1 (centres undefined)	8	-4	-10	7	14	5
CCOC(=O)C1=C(Cc2ccc(C)cc2)C(=O)c2ccccc2C1=O	-2	0	90*	13	-86	-7
O=c1[nH]c2cc(Br)cnc2nc1/C=C(\O)c1ccc(F)cc1	2	x	x	x	60*	x
Cc1nnc(NC(=O)c2cccc(S(=O)(=O)N3CCc4ccccc43)c2)s1	0	-1	8	x	-2	-2
c1ccc(CN2CCC3(CC2)SSC2(CCN(Cc4ccccc4)CC2)SS3)cc1	x	x	x	20	x	x
CN(C)Cc1cc(O)c(O)c(CN(C)C)c1	x	x	x	54*	x	x
SMILES	EphB4 ephrin blk	Phagocytosis inh	Mac1 fbg inh	Smad3 inh	HIV Rev-RRE inh	CD11b adhes enh
COc1ccccc1C1CC(c2c(-c3ccccc3)c3cc(Cl)ccc3[nH]c2=O)=NN1S(C)(=O)=O (centres undefined)	17*	x	x	16	6	x
CCOc1ccc(-n2c(-c3ccc(OC)cc3)c[n+]3c2CCCCC3)cc1	x	9	100*	x	x	-7
O=C(O)CC(NS(=O)(=O)c1cccc2nsnc12)c1ccc(F)cc1 (centres undefined)	6	1	60*	5	11	-9
COc1ccc(C2=CC(c3ccc(C)cc3)n3nnnc3N2)cc1 (centres undefined)	-1	-2	14	-8	47*	-5
COc1ccc(C(CC(=O)c2ccc(C)cc2)C(C#N)C#N)cc1OC (centres undefined)	x	-4	x	x	x	x
COc1ccc(/C=C2\SC(=O)N=C2N)cc1OC	x	3	x	x	x	x
Cc1ccc(C)c(S(=O)(=O)C(C#N)c2nc3ccccc3nc2N2CCOCC2)c1 (centres undefined)	-10	0	95*	-3	4	-10
N#CCSc1n[nH]c2nc3c(c(=O)n12)C1(CCCC1)Cc1ccccc1-3	x	1	78*	0	x	-7
CCC(C)NC(=O)C(NS(=O)(=O)c1cccc2nsnc12)c1ccccc1 (centres undefined)	4	x	x	6	8	x
Cc1nnc(SCC(=O)NCc2ccccc2)[nH]c1=O	4	-2	-3	63*	6	-2
Cc1nn(-c2cc(C(F)(F)F)ccc2Cl)c2nc(C(F)(F)F)[nH]c(=O)c12	x	-11	x	x	x	x
Oc1ccc(Cc2nccc3cc(O)c(O)cc23)cc1O	x	x	x	89*	x	x
O=C(COC(=O)[C@H](Cc1ccccc1)NC(=O)c1cccs1)NC1CC1	x	-9	x	x	x	x
Cc1cc2cc(C)c3nnc(SCC(=O)N4CCc5ccccc54)n3c2cc1C	1	x	x	x	7	x
O=c1c[n+](CC[n+]2cc(=O)o[nH]2)[nH]o1	x	x	x	-5	x	x
CCc1ccc2c(c1)N(C[C@H](C)CN(C)C)c1ccccc1S2	x	x	x	-5	x	x
CC(=O)c1cc(NC(=O)c2ccc(C)cc2)c(=O)oc1/C=C/N(C)C	0	-1	-5	x	122*[fluorescence artefact?]	-1
Cc1cc(C)c(S(=O)(=O)/N=C2\C=CC(=O)C(Cl)=C2)c(C)c1	-1	x	67*	5	3	27
COC(=O)/C(=C(/F)Sc1cc(C)c(O)c(C)c1)C(F)(F)F	-9	1	55*	15	30	-7
Cc1ccc(S(=O)(=O)CCSc2nc(C)cc(C(F)(F)F)c2C#N)cc1	-3	x	x	10	64*	x
Cc1ccc(CSc2nc3ccncc3[nH]2)cc1	8	0	101*	5	8	-10
CCCCCCOC(=O)C(C#N)c1nc2ccccc2nc1N1CCN(C)CC1 (centres undefined)	17*	1	22	0	24	-1
CC(=O)c1cc(C#N)c(SCc2ccc(F)cc2)nc1C	6	-1	4	-15	5	-4
CN(C)CCCN=c1c2ccccc2n(C)c2[nH]c(=O)n(C)c(=O)c12	x	x	x	-1	x	x
COc1ccccc1/C=C1\SC(=S)N(Nc2nc(C)cc(C)n2)C1=O	-4	x	x	x	5	x
CCOC(=O)c1ccc(NC(=S)NCC(O)c2ccccc2)cc1 (centres undefined)	17*	-1	18	x	-5	-3
C=CCn1c(C)cc(C(=O)COC(=O)[C@@H](NC(=O)c2ccccc2Cl)C(C)C)c1C	x	-11	79*	x	x	-9
O=c1c2ccccc2nc(-c2ccc(Cl)c(Cl)c2)n1O	-2	-1	-35	10	5	-6
Cc1sc2nc(SCC(=O)N3CCN(CCO)CC3)n(-c3ccccc3)c(=O)c2c1C	x	+	10	-12	x	-5
CCOc1ccc(Br)cc1CC(=O)O	-5	x	x	-4	6	x
